In ChEMBL document CHEMBL3739398, “Inhibition of Invasion in Pancreatic Cancer Cells by Conjugate of EPA with β(3,3)-Pip-OH via PI3K/Akt/NF-kB Pathway” (ACS Med Chem Lett, 2015) one finds inhibition, Activity and IC50 data, which are given here for seven compounds.

Data set [1] is described as follows: Downregulation of MMP-2 expression in human PANC1 cells at 2 and 4 uM by western blot analysis. It is filed as functional, cell-based. The settings on record: PANC-1. The method, boiled down: (§1)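 PANC-1 seeded in six-well plates and treated with indicated compound concentrations; whole-cell lysates probed for target proteins by Western blotting.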
The nature of data set [2]: Downregulation of MMP-9 expression in human PANC1 cells at 2 and 4 uM by western blot analysis. To be noted: PANC-1. It is filed as functional, cell-based. The method in brief: as §1
Data set [3] can be described thus: Upregulation of TIMP1 expression in human PANC1 cells by western blot analysis. Type of data set: functional, cell-based. The settings on record: PANC-1. The method in brief:
as §1

A short description of data set [4]: Downregulation of S6K expression in human PANC1 cells at 2 and 4 uM by western blot analysis. Type of data set: functional, cell-based. To be noted: PANC-1. The method in brief: as §1
The nature of data set [5]: Cytotoxicity against human PC3 cells by MTT assay. It is filed as functional, cell-based. To be noted: PC-3.
Data set [6] is described as follows: Downregulation of PI3K-p85 alpha expression in human PANC1 cells by western blot analysis. It is filed as functional, cell-based. To be noted: PANC-1. The method, boiled down: as §1
Data set [7] in a line: Upregulation of E-cadherin expression in human PANC1 cells at 2 and 4 uM by western blot analysis. It is filed as functional, cell-based. The settings on record: PANC-1. The method, boiled down:
as §1

Data set [8] deals with PANC-1. Nature of the data set: Inhibition of PI3K-mediated Akt phosphorylation at S473 residue in human PANC1 cells by western blot analysis. Type of data set: cell-based. The method in brief:
as §1

Data set [9] in a line: Cytotoxicity against human PANC1 cells by MTT assay. Type of data set: functional, cell-based. To be noted: PANC-1.
The subject of data set [10] is PANC-1. Nature of the data set: Inhibition of cell invasion in human PANC1 cells by 3D invasion assay in presence of neutralized collagen. It is filed as functional, cell-based. The method in brief: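 PANC-1 mixed with neutralized collagen, spotted centrally in wells and solidified as a cell-collagen hemisphere; fresh medium with or without compound added; invasion beyond the original collagen boundary scored against DMSO-treated cells.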

Data set [11] deals with PANC-1. Nature of the data set: Inhibition of colony formation in human PANC1 cells at 2 and 4 uM for 5 days by crystal violet staining based microscopic analysis. It is filed as functional, cell-based. The method in brief: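 PANC-1 seeded at 1 × 10^3 cells/well, treated with compound alongside DMSO for 5 days; crystal violet-stained colonies counted in random fields and imaged under inverted microscope (20×); three independent experiments.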

Data set [12] in a line: Effect on total mTOR expression in human PANC1 cells at 2 and 4 uM by western blot analysis. Type of data set: cell-based. The settings on record: panc-1. The method, boiled down: as §1
Data set [13] has as its system PANC-1. Kind of data set: Antimetastatic activity in human PANC1 cells at 2 and 4 uM after 24 hrs by fluorescent gelatin degradation assay. Type of data set: functional, cell-based. The method in brief: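 PANC-1 grown 24 h on coverslips coated with cross-linked FITC-conjugated gelatin in presence of compound; matrix degradation spots visualized by fluorescence and degraded area highlighted by image analysis.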

Data set [14] concerns PANC-1. Kind of data set: Inhibition of PI3K-mediated mTOR phosphorylation in human PANC1 cells at 2 and 4 uM by western blot analysis. It is filed as cell-based. The method, boiled down:
as §1

Data set [15] in a line: Cytotoxicity against human HCT116 cells by MTT assay. The settings on record: HCT-116. Type of data set: functional, cell-based.
The nature of data set [16]: Downregulation of PI3K-p110 alpha expression in human PANC1 cells by western blot analysis. Type of data set: functional, cell-based. To be noted: PANC-1. The method, boiled down: as §1
Data set [17] relates to PANC-1. Nature of the data set: Inhibition of cell migration in human PANC1 cells at 2 and 4 microM after 48 hrs by wound healing assay. Type of data set: functional, cell-based. The method, boiled down: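 Scratch wound made in PANC-1 monolayer; cells treated with compound at 2.0 and 4.0 μM, DMSO vehicle control; wound area photographed at 20× magnification at 0 h and after incubation; statistics from three independent experiments.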

The test system of data set [18] is PANC-1. Nature of the data set: Inhibition of cell invasion in human PANC1 cells at 2 and 4 uM for 24 hrs by matrigel invasion assay. Type of data set: functional, cell-based. The method in brief: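 Boyden chamber matrigel invasion: PANC-1 treated 24 h with compound (2.0 and 4.0 μM); invaded cells counted in five random fields per group under inverted microscope (20×); three independent experiments, p < 0.05.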

Data set [19] can be described thus: Downregulation of NF-kappaB expression in human PANC1 cells by western blot analysis. To be noted: PANC-1. Type of data set: functional, cell-based. The method, boiled down: as §1

Molecules are shown by their SMILES. pIC50: −log10 of the molar value. Calls of active or inactive are those of the source. The calls are words filed in the database; no cut-off is given here. Bounds are passed on as bounds.

For the compound `CCCCC(=O)NC1(CC(=O)NNc2ccccc2)CCN(C(=O)/C=C/C(=C/c2ccc3c(c2)OCO3)CC)CC1`, the inhibition entry (in data set [1]; in data set [2]; in data set [4]; with PANC-1 [11]; in the data set with PANC-1 [13]; in the data set on PANC-1 [14]) was “Active” each time. The inhibition entry in the data set with PANC-1 [17] and with PANC-1 [18] was “Active” in each case. Also, the figures for the Activity entry in data set [3] and in data set [12] were “Dose-dependent effect” and “Non-toxic”, respectively. Moreover, the pIC50 is 4.82 in [5], 5.40 in data set [9] and less than 4.00 in [15]. The inhibition entry (in [6]; with PANC-1 [8]; in the data set with PANC-1 [10]; in [16]; in [19]) was “Dose-dependent effect” in each case. Besides, the result in [7] was Active.
Turning to `CCC(/C=C/C(=O)N[C@@H](Cc1ccccc1)C(=O)OC)=C\c1ccc2c(c1)OCO2`, the pIC50 in data set [5] was 4.38; in [9], less than 4.00; in data set [15], 4.32.
For `CCC(/C=C/C(=O)O)=C\c1ccc2c(c1)OCO2` the same measures were less than 4.00, less than 4.00 and less than 4.00.
As for `CCC(/C=C/C(=O)NC1(CC(=O)OC)CCCCC1)=C\c1ccc2c(c1)OCO2`, the pIC50 in data set [5] is 4.70; in data set [9], less than 4.00; in data set [15], less than 4.00.
With `CCC(/C=C/C(=O)N[C@@H](C)C(=O)OC)=C\c1ccc2c(c1)OCO2`, the pIC50 in [5] was 4.36; in [9], 5.17; in data set [15], 4.33.
For `CCC(/C=C/C(=O)N1CCC[C@H]1C(=O)OC)=C\c1ccc2c(c1)OCO2` the same measures were 4.80, 4.37 and 4.30.
For `CCC(/C=C/C(=O)NCC1(CC(=O)OC)CCCCC1)=C\c1ccc2c(c1)OCO2` the same measures were 4.34, 5.00 and 4.32.
